In ChEMBL document CHEMBL1126123, “Reversible inhibitors of the gastric (H+/K+)-ATPase. 3. 3-substituted-4-(phenylamino)quinolines” (J Med Chem, 1992):

Columns and labels:
[1] = biological target: T1, Potassium-transporting ATPase (Sus scrofa, UniProt P19156); assay: (§1) […] inhibit the activity of gastric H+/K+ ATPase; type: tissue-based, Stomach
How it was run: (§2)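 Initial screen of K+-stimulated ATPase activity in a lyophilized gastric vesicle preparation at pH 7, in vitro.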

[2] = biological target: T2, Potassium-transporting ATPase (Sus scrofa) (UniProt P18434+P19156); assay: as §1; type: tissue-based; settings: Stomach; how it was run: as §2
[3] = biological target: T3, Potassium-transporting ATPase subunit beta (Rattus norvegicus) (UniProt P18598); assay: Inhibition of pentagastrin stimulated gastric acid secretion in anesthetized rat upon intravenous administration; type: functional, organism-based; settings: Stomach
T3 sequence (whole entry): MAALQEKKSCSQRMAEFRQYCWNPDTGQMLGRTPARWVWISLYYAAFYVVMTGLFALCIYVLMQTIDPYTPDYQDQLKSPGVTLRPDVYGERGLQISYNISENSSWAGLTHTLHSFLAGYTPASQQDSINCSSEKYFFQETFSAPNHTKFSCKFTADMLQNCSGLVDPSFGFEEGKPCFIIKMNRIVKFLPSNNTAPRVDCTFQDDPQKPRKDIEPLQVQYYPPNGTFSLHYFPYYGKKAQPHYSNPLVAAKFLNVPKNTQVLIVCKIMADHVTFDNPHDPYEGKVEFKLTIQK
How it was run: (§3)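 Anesthetized rat with lumen-perfused stomach; acid secretion induced by pentagastrin; compound given intravenously.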

[4] = biological target: T1, Potassium-transporting ATPase; assay: […] inhibit the activity of K+ stimulated gastric ATPase; type: tissue-based, Stomach; how it was run: as §2
Canis familiaris [5] = assay: Inhibition of histamine stimulated gastric acid secretion was tested in heidenhain pouch dog at 4 uM/kg upon oral administration; type: functional, Canis lupus familiaris, Stomach
[6] = biological target: Potassium-transporting ATPase (Rattus norvegicus) (UniProt P09626+P18598); assay: Inhibition of pentagastrin stimulated gastric acid secretion in anesthetized rat at 10 umol/kg upon intravenous administration; type: functional, organism-based; settings: Stomach
Canis familiaris [7] = assay: Inhibition of histamine stimulated gastric acid secretion was tested in heidenhain pouch dog at 1 umol/kg upon intravenous administration; type: functional; settings: Canis lupus familiaris, Stomach
Rattus norvegicus [8] = assay: inhibition pentagastrin stimulated gastric acid secretion in anesthetized rat when compound (10 umol/kg) administered intravenously; type: functional, Stomach
[9] = biological target: T2, Potassium-transporting ATPase (Sus scrofa); assay: […] inhibit the activity of K+ stimulated gastric ATPase at 100 uM; type: tissue-based; settings: Stomach
Canis familiaris [10] = assay: Inhibition of histamine stimulated gastric acid secretion was tested in heidenhain pouch dog upon intravenous administration; type: functional; settings: Canis lupus familiaris, Stomach
Rattus norvegicus [11] = assay: Compound was evaluated for inhibition pentagastrin stimulated gastric acid secretion in anesthetized rat when administered intravenously.; type: functional; settings: Stomach, iv; how it was run: as §3
Canis familiaris [12] = assay: Inhibition of histamine stimulated gastric acid secretion was tested in heidenhain pouch dog upon oral administration; type: functional; settings: Canis lupus familiaris, Stomach

T1 sequence (P18434 whole entry): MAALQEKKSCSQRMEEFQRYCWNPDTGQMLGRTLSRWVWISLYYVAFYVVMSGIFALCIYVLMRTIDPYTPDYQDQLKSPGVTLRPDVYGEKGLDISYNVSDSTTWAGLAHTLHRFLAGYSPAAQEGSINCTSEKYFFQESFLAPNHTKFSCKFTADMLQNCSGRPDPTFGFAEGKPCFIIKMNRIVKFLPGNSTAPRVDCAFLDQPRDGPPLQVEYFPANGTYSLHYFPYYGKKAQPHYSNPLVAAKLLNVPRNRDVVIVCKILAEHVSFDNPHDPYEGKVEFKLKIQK
T1 sequence (P19156 whole entry): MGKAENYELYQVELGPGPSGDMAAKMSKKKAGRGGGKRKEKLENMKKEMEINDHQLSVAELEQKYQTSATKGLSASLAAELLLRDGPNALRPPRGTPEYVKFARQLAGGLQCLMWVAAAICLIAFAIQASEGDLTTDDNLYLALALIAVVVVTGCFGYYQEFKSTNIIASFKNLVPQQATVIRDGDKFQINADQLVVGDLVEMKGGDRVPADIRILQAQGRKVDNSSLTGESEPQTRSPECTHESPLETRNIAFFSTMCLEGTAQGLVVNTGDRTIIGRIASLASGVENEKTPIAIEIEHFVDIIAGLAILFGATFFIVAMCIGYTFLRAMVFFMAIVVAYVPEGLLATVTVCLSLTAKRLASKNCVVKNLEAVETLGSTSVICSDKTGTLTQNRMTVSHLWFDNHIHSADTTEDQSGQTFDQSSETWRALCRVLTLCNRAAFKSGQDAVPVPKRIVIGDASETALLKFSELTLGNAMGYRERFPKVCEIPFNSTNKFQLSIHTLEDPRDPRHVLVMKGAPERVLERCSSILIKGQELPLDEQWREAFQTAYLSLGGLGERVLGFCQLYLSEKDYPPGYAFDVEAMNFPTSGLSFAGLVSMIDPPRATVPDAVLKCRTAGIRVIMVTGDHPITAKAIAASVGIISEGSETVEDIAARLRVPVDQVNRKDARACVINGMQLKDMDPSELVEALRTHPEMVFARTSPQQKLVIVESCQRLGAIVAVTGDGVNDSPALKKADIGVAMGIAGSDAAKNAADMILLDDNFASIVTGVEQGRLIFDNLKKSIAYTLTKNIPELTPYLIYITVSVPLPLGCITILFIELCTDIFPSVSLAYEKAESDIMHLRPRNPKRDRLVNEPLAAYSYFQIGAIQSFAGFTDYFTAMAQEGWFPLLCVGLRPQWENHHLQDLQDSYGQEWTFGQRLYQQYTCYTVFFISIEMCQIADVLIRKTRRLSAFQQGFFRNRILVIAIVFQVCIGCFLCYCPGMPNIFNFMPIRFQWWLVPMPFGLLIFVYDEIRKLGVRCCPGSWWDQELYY

SMILES	IC50 [4]	inhibition [6]	also measured
COc1cccc2c(Nc3ccccc3C)c(C(N)=O)cnc12	–	–	IC50 [1]: 15.3 µM
COc1cccc2c(Nc3ccccc3C)c(C(=O)O)cnc12	–	–	inhibition [2]: 30%
COc1cccc2c(Nc3ccccc3C)ccnc12	0.1 µM	–	ED50 [3]: 12.7 µmol/kg
COc1cccc2c(Nc3ccccc3C)c(C(=O)C(C)(C)C)cnc12	2.6 µM	63%	Inhibition (Canis familiaris [5]): 11.3%
COc1cccc2c(Nc3ccccc3C)c(C(=O)C(C)C)cnc12	1.09 µM	–	Inhibition (Canis familiaris [5]): 44.6%; ED50 [3]: 1.92 µmol/kg; inhibition in vivo at 1 µmol/kg (Canis familiaris [7]): 75%
COCC(=O)c1cnc2c(OC)cccc2c1Nc1ccccc1C	12.1 µM	–	ED50 [3]: 12.2 µmol/kg
COc1cccc2c(Nc3ccccc3C)c(C(=O)C3CCCC3)cnc12	1.7 µM	56%	Inhibition (Canis familiaris [5]): 55.7%
CCCSc1cnc2ccccc2c1Nc1ccccc1C	5.14 µM	11%	–
CNC(=O)c1cnc2c(OC)cccc2c1Nc1ccccc1C	–	–	IC50 [1]: 6.73 µM; Inhibition (Rattus norvegicus [8]): 28%
CCC(=O)c1cnc2c(OC)cccc2c1Nc1ccccc1C	0.4 µM	–	Inhibition (Canis familiaris [5]): 92.3%; ED50 [3]: 1.39 µmol/kg; inhibition in vivo at 1 µmol/kg (Canis familiaris [7]): 80.9%
CCCCCC(=O)c1cnc2c(OC)cccc2c1Nc1ccccc1C	2.77 µM	–	ED50 [3]: 10.7 µmol/kg
CCCC(=O)c1cnc2c(OC)cccc2c1Nc1ccccc1	4 µM	34%	–
CCC[S+]([O-])c1cnc2ccccc2c1Nc1ccccc1C (stereo not given)	–	21%	inhibition [9]: 19%
CCOC(=O)c1cnc2ccccc2c1Nc1ccccc1C	0.6 µM	49%	–
COc1cccc2c(Nc3ccccc3C)c(C(=O)NCc3ccccc3)cnc12	49 µM	13%	–
CCOC(=O)c1cnc2c(OC)cccc2c1Nc1ccccc1C.Cl	–	–	Inhibition (Canis familiaris [5]): 11.1%; ED50 (Canis familiaris [10]): 0.49 µmol/kg; ED50 (Rattus norvegicus [11]): 8.23 µmol/kg
CCC(CC)C(=O)c1cnc2c(OC)cccc2c1Nc1ccccc1C	1.8 µM	55%	–
COc1cccc2c(Nc3ccccc3C)c(C(=O)N3CCCC3)cnc12	–	15%	inhibition [9]: 20%
COc1cccc2c(Nc3ccccc3C)c(C(=O)OCCN(C)C)cnc12	44 µM	19%	–
COc1cccc2c(Nc3ccccc3C)c(C(=O)c3ccccc3)cnc12	16.1 µM	–	–
COc1cccc2c(Nc3ccccc3C)c(C(C)O)cnc12 (stereo not given)	24 µM	–	–
CCNC(=O)c1cnc2c(OC)cccc2c1Nc1ccccc1C	2.94 µM	58%	–

SMILES	IC50 [4]	inhibition [6]	also measured
Cc1ccccc1Nc1c(Br)cnc2ccccc12	14.1 µM	31%	–
CO/N=C(\C)c1cnc2c(OC)cccc2c1Nc1ccccc1C	20.5 µM	–	–
Cc1ccccc1Nc1ccnc2ccccc12	1.43 µM	16%	–
CN/C(=N\CCSCc1nc[nH]c1C)NC#N [CIMETIDINE]	–	–	ED50 (Canis familiaris [10]): 1.7 µmol/kg; ED50 (Canis familiaris [12]): 8.5 µmol/kg
CCCC(O)c1cnc2c(OC)cccc2c1Nc1ccccc1C (stereo not given)	55 µM	–	–
COc1cccc2c(Nc3ccccc3C)c(C(=O)C3CCC3)cnc12	1.2 µM	47%	–
CCCc1cnc2c(OC)cccc2c1Nc1ccccc1C	8.63 µM	34%	–
CCOC(=O)c1cnc2c(OC)cccc2c1N(C)c1ccccc1	89 µM	–	–
COc1cccc2c(Nc3ccccc3C)c(C(=O)NC(C)(C)CO)cnc12	–	13%	inhibition [9]: 26%
CCCC(=O)c1cnc2ccccc2c1Nc1ccccc1C	0.97 µM	–	ED50 [3]: 5.45 µmol/kg; inhibition in vivo at 1 µmol/kg (Canis familiaris [7]): 45.4%
COc1cccc2c(Nc3ccccc3C)c(C(C)=O)cnc12	4.8 µM	–	ED50 [3]: 13.2 µmol/kg; inhibition in vivo at 1 µmol/kg (Canis familiaris [7]): 11%
CCOC(=O)c1cnc2c(OC)cccc2c1Nc1ccccc1.Cl	–	–	IC50 [1]: 3.54 µM; Inhibition (Rattus norvegicus [8]): 38%
CCOC(=O)c1cnc2c(OC)cccc2c1Oc1ccccc1C	–	–	inhibition [9]: 13%
C=CCNC(=O)c1cnc2c(OC)cccc2c1Nc1ccccc1C	3.45 µM	38%	–
COc1cccc2c(Nc3ccccc3C)c(C(=O)C3CCCCC3)cnc12	3.8 µM	42%	–
CCCC(=O)c1cnc2c(OC)cccc2c1Nc1ccccc1C	1.05 µM	–	ED50 (Canis familiaris [10]): 0.26 µmol/kg; ED50 (Canis familiaris [12]): 1.6 µmol/kg; ED50 [3]: 2.62 µmol/kg
CCCNC(=O)c1cnc2c(OC)cccc2c1Nc1ccccc1C	22 µM	40%	–
COc1cccc2c(Nc3ccccc3C)c(CO)cnc12	–	–	IC50 [1]: 11.6 µM; Inhibition (Rattus norvegicus [8]): 5%
CCCCNC(=O)c1cnc2c(OC)cccc2c1Nc1ccccc1C	65 µM	30%	–
COc1cccc2c(Nc3ccccc3C)c(C)cnc12	6.1 µM	12.5%	–
Cc1ccccc1Nc1c([N+](=O)[O-])cnc2ccccc12	–	30%	–
Cc1ccccc1Nc1c(N)cnc2ccccc12	30.6 µM	27%	–
